Experimental data from ChEMBL document CHEMBL1129499, “Azole endothelin antagonists. 3. Using delta log P as a tool to improve absorption” (J Med Chem, 1996).

Legend:
Endothelin-1 receptor = target: T1, Endothelin-1 receptor (Homo sapiens, UniProt P25101); assay: Inhibitory activity was evaluated against human Endothelin A receptor
T1 sequence (P25101 whole entry): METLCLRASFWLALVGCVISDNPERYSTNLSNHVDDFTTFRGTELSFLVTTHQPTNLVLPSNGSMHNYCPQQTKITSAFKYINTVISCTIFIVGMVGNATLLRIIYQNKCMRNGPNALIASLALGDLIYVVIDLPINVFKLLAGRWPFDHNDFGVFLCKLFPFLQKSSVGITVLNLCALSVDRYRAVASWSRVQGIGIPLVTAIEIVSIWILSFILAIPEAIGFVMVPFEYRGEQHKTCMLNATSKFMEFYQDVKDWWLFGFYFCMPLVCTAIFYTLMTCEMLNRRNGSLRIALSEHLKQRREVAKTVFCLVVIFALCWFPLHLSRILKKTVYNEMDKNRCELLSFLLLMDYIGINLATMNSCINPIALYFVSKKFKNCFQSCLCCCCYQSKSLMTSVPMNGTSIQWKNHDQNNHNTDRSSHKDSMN
Procedure, shortened: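 Human ETA or ETB receptors expressed in CHO cells. Binding inhibition tested at 11 concentrations from 10⁻¹⁰ to 10⁻⁵ M, in duplicate.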

[1] = Total absorption was estimated by area under curve (AUC) after intraduodenal administration in rat; design: concentration or dose not given beside the values; details: in vivo, id
[2] = target: T2, Endothelin receptor type B (Homo sapiens, UniProt P24530); assay: Inhibitory activity was evaluated against human Endothelin B receptor
T2 sequence (P24530 whole entry): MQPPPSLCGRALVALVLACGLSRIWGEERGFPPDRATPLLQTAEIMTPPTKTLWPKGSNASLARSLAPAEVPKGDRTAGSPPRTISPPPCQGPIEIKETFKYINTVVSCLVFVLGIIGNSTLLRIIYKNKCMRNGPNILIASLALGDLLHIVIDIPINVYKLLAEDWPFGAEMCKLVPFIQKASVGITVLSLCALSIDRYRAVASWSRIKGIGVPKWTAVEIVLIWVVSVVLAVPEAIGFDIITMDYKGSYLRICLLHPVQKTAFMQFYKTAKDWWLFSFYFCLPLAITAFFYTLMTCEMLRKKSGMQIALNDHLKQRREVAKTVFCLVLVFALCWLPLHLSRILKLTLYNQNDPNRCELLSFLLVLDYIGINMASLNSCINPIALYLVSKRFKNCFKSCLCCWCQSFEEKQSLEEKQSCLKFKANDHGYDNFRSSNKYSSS
Procedure, shortened: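 Human ETA or ETB receptors expressed in CHO cells. Binding inhibition tested at 11 concentrations from 10⁻¹⁰ to 10⁻⁵ M, in duplicate. IC50 is the mean of at least 2 measurements (n = 2).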

[3] = Partition coefficient by standard shake-flask techniquesat 37 C, using octanol and cyclohexane; format: physicochemical
Procedure, shortened: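 Shake-flask partitioning at 37 °C. About 1 mg of compound dissolved in 4.5 mL 0.05 M PIPES, pH 6.5. Aqueous aliquot shaken 2 h with an equal volume of octanol (H-bonding) or cyclohexane (non-H-bonding), then centrifuged. Both phases assayed by HPLC. Delta log P is derived from the octanol and cyclohexane log D values. Mean of at least two determinations.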

logD (pH 6.5) = details: buffer
[4] = Oral bioavailability of compound at a dose of 10 mg/kg was determined in rat; format: ADME, organism-based; details: in vivo
Procedure, shortened: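 Male Sprague-Dawley rats, n = 4 per group. 10 mg/kg given by gavage or as a slow iv bolus into the jugular vein, 10 mg/mL in ethanol–propylene glycol–D5W (20:30:50) with 1 equiv NaOH. Tail-vein plasma sampled up to 12 h and assayed by HPLC after extraction. F is the dose-corrected ratio of oral to iv AUC0–∞.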

SMILES	IC50 (Endothelin-1 receptor) [nM]	AUC [1] [ng·h/mL]	IC50 [2] [nM]	delta Log P [3]	logD (logD (pH 6.5))	bioavailability [4] [%]
Cc1oc([C@@H](Cc2cn(C)c3ccccc23)NC(=O)[C@H](CC(C)C)NC(=O)OC2CCCCC2)nc1C(=O)O	41	1360	> 100000	4.66		
CCCN(Cc1ccc(-c2ccccc2-c2nnn[nH]2)cc1)c1ncccc1C(=O)O				2.45	-0.85	
Cc1[nH]c([C@@H](Cc2cn(C)c3ccccc23)NC(=O)[C@H](CC(C)C)NC(=O)OC2CCCCC2)nc1C(=O)O	76	168	> 100000	> 6.2		
Cn1c(=O)c2[nH]cnc2n(C)c1=O.O [THEOPHYLLINE]				1.53	-0.12	
Cc1oc([C@@H](Cc2cn(C)c3ccccc23)NC(=O)[C@@H](CC(=O)NC2CCCCC2)CC(C)C)nc1C(=O)O	310	292	> 100000	3.82		
Cc1[nH]c([C@@H](Cc2cn(C)c3ccccc23)NC(=O)[C@H](CC(C)C)NC(=O)N(C)C2CCCCC2)nc1C(=O)O	1.8	103	20000	5.4		
Cc1oc([C@@H](Cc2cn(C)c3ccccc23)NC(=O)[C@H](CC(C)C)NC(=O)N(C)C2CCCCC2)nc1C(=O)O	25	833	> 100000	4.05		
Cc1[nH]c([C@@H](Cc2cn(C)c3ccccc23)NC(=O)[C@H](CC(C)C)OC(=O)NC2CCCCC2)nc1C(=O)O	9.3	347	54000	> 6.1		
Cc1[nH]c([C@@H](Cc2cn(C)c3ccccc23)NC(=O)[C@H](CC(C)C)N(C)C(=O)NC2CCCCC2)nc1C(=O)O	22	247	> 100000	> 6		
Cc1oc([C@@H](Cc2cn(C)c3ccccc23)NC(=O)[C@H](CC(C)C)NC(=O)CC2CCCCC2)nc1C(=O)O			> 100000	3.78		
Cc1[nH]c([C@@H](Cc2cn(C)c3ccccc23)NC(=O)[C@H](CC(C)C)NC(=O)CC2CCCCC2)nc1C(=O)O	470		> 90000	5.66		
Cc1[nH]c([C@@H](Cc2cn(C)c3ccccc23)NC(=O)[C@H](CC(C)C)NC(=O)NC2CCCCC2)nc1C(=O)O	11	4.33	34000	5.92		
Cc1[nH]c([C@@H](Cc2cn(C)c3ccccc23)NC(=O)[C@@H](CC(=O)NC2CCCCC2)CC(C)C)nc1C(=O)O	29	81.7	> 100000	> 6.2		
Cc1oc([C@@H](Cc2cn(C)c3ccccc23)NC(=O)[C@H](CC(C)C)N(C)C(=O)NC2CCCCC2)nc1C(=O)O	450	983	> 100000	4.59		
COc1cccc(Oc2c(NS(=O)(=O)c3ccc(C(C)(C)C)cc3)ncnc2OCCO)c1				2.37	1.98	
Cc1oc([C@@H](Cc2cn(C)c3ccccc23)NC(=O)[C@H](CC(C)C)OC(=O)OC2CCCCC2)nc1C(=O)O	17	1760	79000	3.71		
Cc1oc([C@@H](Cc2cn(C)c3ccccc23)NC(=O)[C@H](CC(C)C)OC(=O)NC2CCCCC2)nc1C(=O)O	21	815	48000	4.04		
Cc1oc([C@@H](Cc2cn(C)c3ccccc23)NC(=O)[C@H](CC(C)C)NC(=O)NC2CCCCC2)nc1C(=O)O	220	193	> 100000	> 6.1		
Cc1oc([C@@H](Cc2cn(C)c3ccccc23)NC(=O)[C@H](CC(C)C)OC(=O)N(C)C2CCCCC2)nc1C(=O)O	4.6	1840	90000	3.82		13.5
